# Entries after “also recorded” stand apart in the source; their conditions may differ.
# Assays:
# Rat pharmacokinetics = assay type: in vivo; settings: 1 mg/kg oral gavage in neat Labrasol; for plasma levels after oral gavage: LLOQ approximately 20 nM
# [1] = Solubility in aqueous systems; assay type: physicochemical
# CXCR2 = biological target: T1, CXCR2 (Homo sapiens, UniProt P25025); test: PathHunter β-arrestin assay; assay type: cell-based
# T1 sequence (P25025 1-360): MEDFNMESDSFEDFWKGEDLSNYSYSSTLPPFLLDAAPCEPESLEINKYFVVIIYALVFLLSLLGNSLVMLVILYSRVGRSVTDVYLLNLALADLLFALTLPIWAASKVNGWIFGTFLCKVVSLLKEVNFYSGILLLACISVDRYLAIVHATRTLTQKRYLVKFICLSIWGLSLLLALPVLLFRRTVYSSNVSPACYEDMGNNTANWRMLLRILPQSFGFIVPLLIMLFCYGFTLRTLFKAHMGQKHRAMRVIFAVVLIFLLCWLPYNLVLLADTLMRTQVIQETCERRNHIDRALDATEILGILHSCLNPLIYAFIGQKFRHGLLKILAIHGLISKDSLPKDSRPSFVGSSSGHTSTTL
# [2] = Metabolic stability in rat liver microsomes; assay type: in vitro ADME
# Procedure, shortened: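 Test compound at 1 μM incubated with isolated rat liver microsomes for 60 min at 37 °C. Samples analysed by LC-MS at 0 and 60 min. Result expressed as percent parent remaining at 60 min.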
# [3] = Metabolic stability in monkey liver microsomes; assay type: in vitro ADME; settings: Microsome stability (% remaining @ 60 min) monkey, 37°C, LC-MS
# Sprague-Dawley rats = test: Ozone rat model of pulmonary inflammation; assay type: in vivo; settings: 1 mg/kg IV at t = 0, 5 and 9 h; 1 ppm ozone 4 h; BALF at 24 h
# Procedure, shortened: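 Sprague-Dawley rats, n = 4 per cohort, given IV vehicle (negative and positive groups) or test compound at 1 mg/kg at t = 0. They were then exposed to air (negative) or 1 ppm ozone for 4 h and redosed at 5 and 9 h. At 24 h rats were sacrificed and BALF collected. Cells were spun down, Wright-Giemsa stained and counted. BALF protein was measured by Bradford assay.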
# [4] = system: GROα-mediated intracellular calcium release in isolated human PMNs; test: Inhibition of GROα-mediated intracellular calcium release in isolated human PMNs; assay type: cell-based; settings: for fold drop in activity relative to compound 5: PMN calcium release assay; for activity in the PMN assay: compared to compound 5
# healthy subjects = settings: clinical evaluation; cited from earlier work
compound,measurement,setting,value
O=C(Nc1ccc(F)cc1)c1ccc(SCc2ccccc2B(O)O)nc1 [Compound 5],Rat PK AUC Oral,Rat pharmacokinetics,<LLOQ
same,plasma levels after oral gavage,Rat pharmacokinetics,< 20 nM
same,solubility in aqueous systems,[1],insolubility in aqueous systems
"O=C(Nc1ccc(F)cc1)c1ccc(SCc2cc(OC(F)(F)F)ccc2B(O)O)nc1 [Compound 6, 6-(2-boronic acid-5-trifluoromethoxy-benzylsulfanyl)-N-(4-fluoro-phenyl)-nicotinamide]",mode of action,CXCR2,full antagonist
same,"remaining at 1 h, 1 μM",[2],> 90%
same,"remaining at 1 h, 1 μM",[3],> 90%
same,Rat PK AUC Oral,Rat pharmacokinetics,<LLOQ
same,plasma levels after oral gavage,Rat pharmacokinetics,< 20 nM
same,solubility in aqueous systems,[1],insolubility in aqueous systems
same,PMN influx to the lungs (BALF),Sprague-Dawley rats,significantly decreased PMN influx to the lungs to near undetectable levels; also recorded: potent inhibition of PMN recruitment; also recorded: potent inhibition of neutrophil influx
same,macrophage influx (BALF),Sprague-Dawley rats,significantly decreased
O=C(Nc1ccc(F)cc1)c1ccc(SCc2cccc(B(O)O)c2)nc1 [Compound 8],fold drop in activity relative to compound 5,[4],30 fold
O=C(Nc1ccc(F)cc1)c1ccc(SCCCCB(O)O)nc1 [Compound 10],fold drop in activity relative to compound 5,[4],18 fold
O=C(Nc1ccc(F)cc1)c1ccc(SCCc2ccccc2B(O)O)nc1 [Compound 11],fold drop in activity relative to compound 5,[4],10 fold
COc1cc(CSc2ccc(C(=O)Nc3ccc(F)cc3)cn2)c(B(O)O)cc1OC [Compound 12],activity in the PMN assay,[4],complete lack of activity
O=C(Nc1ccc(F)cc1)c1ccc(SCc2cc3c(cc2B(O)O)OCO3)nc1 [Compound 13],activity in the PMN assay,[4],complete lack of activity
COc1ccc(B(O)O)c(CSc2ccc(C(=O)Nc3ccc(F)cc3)cn2)c1 [Compound 14],fold drop in activity relative to compound 5,[4],2 fold
O=C(Nc1ccc(F)cc1)c1ccc(SCc2cc(F)ccc2B(O)O)nc1 [Compound 15],activity in the PMN assay,[4],equipotent
CC[C@@H](Nc1c(Nc2cccc(C(=O)N(C)C)c2O)c(=O)c1=O)c1ccc(C)o1 [navarixin],ozone inhalation-induced sputum PMN recruitment,healthy subjects,inhibited
